Data reported in ChEMBL document CHEMBL1649574, “Prevalence and characterization of heterogeneous vancomycin-intermediate Staphylococcus aureus isolates from 14 cities in China” (2009).
≈ marks a conversion by molar mass, not a printed value.

Legend:
Staphylococcus aureus [1] = assay: Antimicrobial activity against vancomycin-susceptible Staphylococcus aureus by broth microdilution method; assay type: functional
Outline: (§1)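 Daptomycin MICs on the blood MRSA isolates were done by broth microdilution. The broth was supplemented with calcium chloride to a final calcium of 50 mg/liter, confirmed by biochemical analysis. Isolates were grouped by PAP-AUC ratio relative to Mu3 (VSSA <0.9; hVISA 0.9 to 1.3; VISA ≥1.3).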

Staphylococcus aureus [2] = assay: Antimicrobial activity against SCCmec type II vancomycin-intermediate Staphylococcus aureus isolate 4sy32 by broth microdilution method
Staphylococcus aureus [3] = assay: Antimicrobial activity against SCCmec type IV vancomycin-intermediate Staphylococcus aureus isolate 06b41 by broth microdilution method; assay type: functional; outline: as §1
Staphylococcus aureus [4] = assay: Antimicrobial activity against SCCmec type III vancomycin-intermediate Staphylococcus aureus isolate b3k2345 by broth microdilution method
Staphylococcus aureus [5] = assay: Antimicrobial activity against vancomycin-susceptible Staphylococcus aureus assessed as growth inhibition at 4 times MIC; assay type: functional; design: scale not given: the % may be the effect or the level left
Staphylococcus aureus [6] = assay: Antimicrobial activity against SCCmec type III vancomycin-intermediate Staphylococcus aureus isolate 11b091 by broth microdilution method
Staphylococcus aureus [7] = assay: Antimicrobial activity against SCCmec type III vancomycin-intermediate Staphylococcus aureus isolate 15b52 by broth microdilution method
Staphylococcus aureus [8] = assay: Antimicrobial activity against vancomycin-susceptible Staphylococcus aureus assessed as growth inhibition at 0.125 times MIC; assay type: functional; design: scale not given: the % may be the effect or the level left
Staphylococcus aureus [9] = assay: Antimicrobial activity against SCCmec type II vancomycin-intermediate Staphylococcus aureus isolate 4sy39 by broth microdilution method
Staphylococcus aureus [10] = assay: Antimicrobial activity against SCCmec type III vancomycin-intermediate Staphylococcus aureus isolate 5zjsau3 by broth microdilution method
Staphylococcus aureus [11] = assay: Antimicrobial activity against SCCmec type III vancomycin-intermediate Staphylococcus aureus isolate gz06051 by broth microdilution method
Staphylococcus aureus [12] = assay: Antimicrobial activity against heterogeneous vancomycin-intermediate Staphylococcus aureus assessed as growth inhibition at 4 times MIC; assay type: functional; design: scale not given: the % may be the effect or the level left
Staphylococcus aureus [13] = assay: Antimicrobial activity against SCCmec type III vancomycin-intermediate Staphylococcus aureus isolate b6k1642 by broth microdilution method
Staphylococcus aureus [14] = assay: Antimicrobial activity against SCCmec type III vancomycin-intermediate Staphylococcus aureus isolate bd4768 by broth microdilution method
Staphylococcus aureus [15] = assay: Antimicrobial activity against heterogeneous vancomycin-intermediate Staphylococcus aureus by broth microdilution method; assay type: functional; outline: as §1
Staphylococcus aureus [16] = assay: Antimicrobial activity against vancomycin-susceptible Staphylococcus aureus assessed as growth inhibition at MIC; assay type: functional; design: scale not given: the % may be the effect or the level left
Staphylococcus aureus [17] = assay: Antimicrobial activity against heterogeneous vancomycin-intermediate Staphylococcus aureus assessed as growth inhibition at 2 times MIC; assay type: functional; design: scale not given: the % may be the effect or the level left
Staphylococcus aureus [18] = assay: Antimicrobial activity against heterogeneous vancomycin-intermediate Staphylococcus aureus assessed as susceptible isolates by broth microdilution method; assay type: functional
Outline: (§2)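 Daptomycin MICs by broth microdilution in BBL broth with calcium chloride added to a final calcium of 50 mg/liter, checked by biochemical analysis. Tested on the 200 MRSA blood isolates, grouped as hVISA/VISA or VSSA by PAP-AUC ratio relative to Mu3.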

Staphylococcus aureus [19] = assay: Antimicrobial activity against SCCmec type III vancomycin-intermediate Staphylococcus aureus isolate b5k3529 by broth microdilution method
Staphylococcus aureus [20] = assay: Antimicrobial activity against heterogeneous vancomycin-intermediate Staphylococcus aureus assessed as growth inhibition at 16 times MIC; assay type: functional; design: scale not given: the % may be the effect or the level left
Staphylococcus aureus [21] = assay: Antimicrobial activity against SCCmec type III vancomycin-intermediate Staphylococcus aureus isolate b5k3578 by broth microdilution method
Staphylococcus aureus [22] = assay: Antimicrobial activity against vancomycin-susceptible Staphylococcus aureus assessed as growth inhibition at 0.5 times MIC; assay type: functional; design: scale not given: the % may be the effect or the level left
Staphylococcus aureus [23] = assay: Antimicrobial activity against vancomycin-susceptible Staphylococcus aureus assessed as growth inhibition at 16 times MIC; assay type: functional; design: scale not given: the % may be the effect or the level left
Staphylococcus aureus [24] = assay: Antimicrobial activity against SCCmec type III vancomycin-intermediate Staphylococcus aureus isolate zj07028 by broth microdilution method
Staphylococcus aureus [25] = assay: Antimicrobial activity against SCCmec type III vancomycin-intermediate Staphylococcus aureus isolate gz07030 by broth microdilution method
Staphylococcus aureus [26] = assay: Antimicrobial activity against heterogeneous vancomycin-susceptible Staphylococcus aureus assessed as susceptible isolates by broth microdilution method; assay type: functional; outline: as §2
Staphylococcus aureus [27] = assay: Antimicrobial activity against heterogeneous vancomycin-intermediate Staphylococcus aureus assessed as growth inhibition at 0.5 times MIC; assay type: functional; design: scale not given: the % may be the effect or the level left
Staphylococcus aureus [28] = assay: Antimicrobial activity against SCCmec type III vancomycin-intermediate Staphylococcus aureus isolate xa07029 by broth microdilution method
Staphylococcus aureus [29] = assay: Antimicrobial activity against SCCmec type III vancomycin-intermediate Staphylococcus aureus isolate b6k7974 by broth microdilution method; assay type: functional; outline: as §1
Staphylococcus aureus [30] = assay: Antimicrobial activity against SCCmec type III vancomycin-intermediate Staphylococcus aureus isolate b3k5923 by broth microdilution method
Staphylococcus aureus [31] = assay: Antimicrobial activity against heterogeneous vancomycin-intermediate Staphylococcus aureus assessed as growth inhibition at 0.125 times MIC; assay type: functional; design: scale not given: the % may be the effect or the level left
Staphylococcus aureus [32] = assay: Antimicrobial activity against SCCmec type II vancomycin-intermediate Staphylococcus aureus isolate 6zjsau7 by broth microdilution method
Staphylococcus aureus [33] = assay: Antimicrobial activity against SCCmec type III vancomycin-intermediate Staphylococcus aureus isolate 13b16 by broth microdilution method
Staphylococcus aureus [34] = assay: Antimicrobial activity against vancomycin-susceptible Staphylococcus aureus assessed as growth inhibition at 2 times MIC; assay type: functional; design: scale not given: the % may be the effect or the level left
Staphylococcus aureus [35] = assay: Antimicrobial activity against SCCmec type III vancomycin-intermediate Staphylococcus aureus isolate gz06040 by broth microdilution method
Staphylococcus aureus [36] = assay: Antimicrobial activity against SCCmec type III vancomycin-intermediate Staphylococcus aureus isolate b4k6307 by broth microdilution method
Staphylococcus aureus [37] = assay: Antimicrobial activity against SCCmec type II vancomycin-intermediate Staphylococcus aureus isolate 07b63 by broth microdilution method
Staphylococcus aureus [38] = assay: Antimicrobial activity against heterogeneous vancomycin-intermediate Staphylococcus aureus assessed as growth inhibition at 0.25 times MIC; assay type: functional; design: scale not given: the % may be the effect or the level left
Staphylococcus aureus [39] = assay: Antimicrobial activity against heterogeneous vancomycin-intermediate Staphylococcus aureus assessed as growth inhibition at MIC; assay type: functional; design: scale not given: the % may be the effect or the level left
Staphylococcus aureus [40] = assay: Antimicrobial activity against SCCmec type III vancomycin-intermediate Staphylococcus aureus isolate sh07043 by broth microdilution method; assay type: functional; outline: as §1
Staphylococcus aureus [41] = assay: Antimicrobial activity against SCCmec type III vancomycin-intermediate Staphylococcus aureus isolate b2k3421 by broth microdilution method
Staphylococcus aureus [42] = assay: Antimicrobial activity against SCCmec type II vancomycin-intermediate Staphylococcus aureus isolate b2k4781 by broth microdilution method
Staphylococcus aureus [43] = assay: Antimicrobial activity against vancomycin-intermediate Staphylococcus aureus by broth microdilution method
Staphylococcus aureus [44] = assay: Antimicrobial activity against heterogeneous vancomycin-susceptible Staphylococcus aureus assessed as intermediate isolates by broth microdilution method; assay type: functional; outline: as §2
Staphylococcus aureus [45] = assay: Antimicrobial activity against SCCmec type II vancomycin-intermediate Staphylococcus aureus isolate sh06024 by broth microdilution method
Staphylococcus aureus [46] = assay: Antimicrobial activity against SCCmec type III vancomycin-intermediate Staphylococcus aureus isolate gs07022 by broth microdilution method
Staphylococcus aureus [47] = assay: Antimicrobial activity against heterogeneous vancomycin-intermediate Staphylococcus aureus assessed as intermediate isolates by broth microdilution method; assay type: functional; outline: as §2
Staphylococcus aureus [48] = assay: Antimicrobial activity against vancomycin-susceptible Staphylococcus aureus assessed as growth inhibition at 0.25 times MIC; assay type: functional; design: scale not given: the % may be the effect or the level left

CCCCCCCCCC(=O)N[C@@H](Cc1c[nH]c2ccccc12)C(=O)N[C@H](CC(N)=O)C(=O)N[C@@H](CC(=O)O)C(=O)N[C@@H]1C(=O)NCC(=O)N[C@@H](CCCN)C(=O)N[C@@H](CC(=O)O)C(=O)N[C@H](C)C(=O)N[C@@H](CC(=O)O)C(=O)NCC(=O)N[C@H](CO)C(=O)N[C@@H]([C@H](C)CC(=O)O)C(=O)N[C@@H](CC(=O)c2ccccc2N)C(=O)O[C@@H]1C
MIC50 (Staphylococcus aureus [1]): 0.5 µg/mL (≈ 0.309 µM)
MIC90 (Staphylococcus aureus [1]): 0.5 µg/mL (≈ 0.309 µM)
MIC (Staphylococcus aureus [2]): 0.5 µg/mL (≈ 0.309 µM)
MIC (Staphylococcus aureus [3]): 1 µg/mL (≈ 0.617 µM)
MIC (Staphylococcus aureus [4]): 0.5 µg/mL (≈ 0.309 µM)
Activity (Staphylococcus aureus [5]): 100%
MIC (Staphylococcus aureus [6]): 0.5 µg/mL (≈ 0.309 µM)
MIC (Staphylococcus aureus [7]): 0.5 µg/mL (≈ 0.309 µM)
Activity (Staphylococcus aureus [8]): 0.58%
MIC (Staphylococcus aureus [9]): 0.5 µg/mL (≈ 0.309 µM)
MIC (Staphylococcus aureus [10]): 0.5 µg/mL (≈ 0.309 µM)
MIC (Staphylococcus aureus [11]): 0.25 µg/mL (≈ 0.154 µM)
Activity (Staphylococcus aureus [12]): 100%
MIC (Staphylococcus aureus [13]): 0.5 µg/mL (≈ 0.309 µM)
MIC (Staphylococcus aureus [14]): 0.5 µg/mL (≈ 0.309 µM)
MIC50 (Staphylococcus aureus [15]): 0.5 µg/mL (≈ 0.309 µM)
MIC90 (Staphylococcus aureus [15]): 1 µg/mL (≈ 0.617 µM)
Activity (Staphylococcus aureus [16]): 100%
Activity (Staphylococcus aureus [17]): 100%
Activity (Staphylococcus aureus [18]): 100%
MIC (Staphylococcus aureus [19]): 0.5 µg/mL (≈ 0.309 µM)
Activity (Staphylococcus aureus [20]): 100%
MIC (Staphylococcus aureus [21]): 0.5 µg/mL (≈ 0.309 µM)
Activity (Staphylococcus aureus [22]): 95.1%
Activity (Staphylococcus aureus [23]): 100%
MIC (Staphylococcus aureus [24]): 0.5 µg/mL (≈ 0.309 µM)
MIC (Staphylococcus aureus [25]): 0.5 µg/mL (≈ 0.309 µM)
Activity (Staphylococcus aureus [26]): 100%
Activity (Staphylococcus aureus [27]): 88.9%
MIC (Staphylococcus aureus [28]): 0.5 µg/mL (≈ 0.309 µM)
MIC (Staphylococcus aureus [29]): 1 µg/mL (≈ 0.617 µM)
MIC (Staphylococcus aureus [30]): 0.25 µg/mL (≈ 0.154 µM)
Activity (Staphylococcus aureus [31]): 0%
MIC (Staphylococcus aureus [32]): 0.25 µg/mL (≈ 0.154 µM)
MIC (Staphylococcus aureus [33]): 0.5 µg/mL (≈ 0.309 µM)
Activity (Staphylococcus aureus [34]): 100%
MIC (Staphylococcus aureus [35]): 0.5 µg/mL (≈ 0.309 µM)
MIC (Staphylococcus aureus [36]): 0.25 µg/mL (≈ 0.154 µM)
MIC (Staphylococcus aureus [37]): 0.5 µg/mL (≈ 0.309 µM)
Activity (Staphylococcus aureus [38]): 14.8%
Activity (Staphylococcus aureus [39]): 100%
MIC (Staphylococcus aureus [40]): 1 µg/mL (≈ 0.617 µM)
MIC (Staphylococcus aureus [41]): 0.5 µg/mL (≈ 0.309 µM)
MIC (Staphylococcus aureus [42]): 0.5 µg/mL (≈ 0.309 µM)
MIC (Staphylococcus aureus [43]): 0.5 µg/mL (≈ 0.309 µM)
Activity (Staphylococcus aureus [44]): 0%
MIC (Staphylococcus aureus [45]): 0.5 µg/mL (≈ 0.309 µM)
MIC (Staphylococcus aureus [46]): 0.5 µg/mL (≈ 0.309 µM)
Activity (Staphylococcus aureus [47]): 0%
Activity (Staphylococcus aureus [48]): 10.7%
